The list is not random: actives were taken first. Their share in the collection is about 2.3%.
CSN deneddyl inh: inhibitors of CSN-mediated cullin deneddylation, primary screen, biochemical, fluorescence polarization, uHTS; COP9 signalosome complex subunit 5 (Homo sapiens), Q92905; Purified CSN, SCF-Nedd8-OG deneddylation; inhibition, % at 12.5 µM; 360,000 tested, 0.38% active; AID 651999, 2013;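 active means pattern-corrected inhibition above about 35%, with an unprinted fluorescence ratio check between 0.5 and 1.5, limit read from the data, passing the limit was not always enough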;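 further: 0% = enzyme with substrate and 100% = substrate without enzyme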
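test system = HEK293T-derived human Csn5 enzyme | amount = 0.24 nM Csn5 enzyme, final concentration | medium = Tris/NaCl/DTT buffer, pH 7.5 | schedule = 90 min reaction at room temperature | signal = FP | evaluation = inhibition of Csn5 cleavage, % | compound dosing = single dose of 12.5 µM compound with 0.25% DMSO | probe or stimulus = 10 nM SCFSkp2-Nedd8OG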
HNF4A DNA FP: change in binding of human HNF4A to DNA, primary screen, biochemical, fluorescence polarization, FITC-DNA; Hepatocyte nuclear factor 4-alpha (Homo sapiens), P41235; 1 h; activity change, % at 10 µM; 360,000 tested, 0.3% active; in the data active means activity change above about 30%, passing the limit was not always enough
Target sequence (P41235 whole entry, looked up): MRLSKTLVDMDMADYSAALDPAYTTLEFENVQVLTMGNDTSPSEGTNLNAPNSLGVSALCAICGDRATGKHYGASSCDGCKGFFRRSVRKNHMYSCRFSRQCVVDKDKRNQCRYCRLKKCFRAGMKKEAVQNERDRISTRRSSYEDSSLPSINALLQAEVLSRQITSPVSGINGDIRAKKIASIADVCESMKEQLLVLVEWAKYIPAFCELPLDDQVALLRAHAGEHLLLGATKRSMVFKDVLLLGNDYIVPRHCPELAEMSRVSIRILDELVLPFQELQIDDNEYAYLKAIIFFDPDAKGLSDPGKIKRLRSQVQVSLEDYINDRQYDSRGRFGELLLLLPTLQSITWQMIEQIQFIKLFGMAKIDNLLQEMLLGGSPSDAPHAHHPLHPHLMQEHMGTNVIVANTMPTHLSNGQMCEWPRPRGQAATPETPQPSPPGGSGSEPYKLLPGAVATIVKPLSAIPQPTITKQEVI
TPT1 inhibitor: Candida albicans TPT1 enzyme inhibitors, primary screen, biochemical, fluorescence polarization | inhibition, % at 5 µM | recombinant caTPT1, FP RNA substrate dephosphorylation | 300,000 tested, 0.81% active;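 active means inhibition above the mean of all tested compounds plus 3 SD, set per screening campaign, cut at about 24% in these data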;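 further: plate controls were DMSO alone for no effect and ferristatin control at 100 nM for full effect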
Myeloid diff MLP: induction of myeloid progenitor differentiation, primary screen, cell-based, flow cytometry, MLPCN library; calls only at 10 µM; AID 624256, 2012; ER-HoxA9 myeloid progenitors, lysozyme-GFP differentiation; 360,000 tested, 1% active;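 active means normalized GFP-positive differentiation at or above the plate's own cutoff, the solvent-only control mean plus 3 SD; inconclusive means no clear call, values can overlap the other calls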;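 further: cells exposed to compound for four days before flow analysis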
Rpn11 inh: Rpn11 (PSMD14) deubiquitinase inhibitors, primary screen, biochemical, fluorescence polarization, uHTS; 26S proteasome non-ATPase regulatory subunit 14 (Homo sapiens), O00487; human 26S proteasome, Ub4-pepOG fluorescence polarization; 20S core pre-blocked with epoxomicin; inhibition, % at 20 µM; 360,000 tested, 0.59% active; AID 588493, 2011;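 active means inhibition at 20 µM, scaled to each plate's controls, above about 33%, limit read from the data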
Myeloid diff: inducers of myeloid progenitor differentiation, confirmation, cell-based, GFP/Mac1 flow cytometry, cherry pick 01. shares compounds with Myeloid diff MLP. ER-HoxA9 myeloid progenitors, GFP/Mac1 double-positive flow. calls only. 2,300 tested, 2% active;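 active means share of green or green-and-red cells above 9 and 9% in run 1 or 4 and 3% in run 2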
GFP autofluor: compound fluorescence in myeloid differentiation counter-screen. ER-HoxA9 myeloid progenitors, no estrogen, GFP autofluorescence flow cytometry; vehicle wells 0%, positive control 100%. fluorescence response, % (concentration not given with the values). shares compounds with Myeloid diff MLP. 2,300 tested, 7.4% active. AID 651707;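 active means over 5% cells positive for green fluorescent reporter, or over 2% positive for both it and APC stain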;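 further: range taken on the double positive population between DMSO and positive control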
Numbers without * were called inactive; i = inactive; ? = inconclusive; . = no result shown; + = active, no number.

SMILES	CSN deneddyl inh	HNF4A DNA FP	TPT1 inhibitor	Myeloid diff MLP	Rpn11 inh	Myeloid diff	GFP autofluor
O=S1(=O)N=C(N2CCN(Cc3ccccc3)CC2)c2ccccc21	-4	-1	-3	+	1	i	0
CC#CCN1c2ccccc2[C@]23C[C@@H](C(=O)OC)N(C(=O)NC4CCCCC4)C2=NC(C(=O)OC)=C(C(=O)OC)[C@H]13	-2	1	0	i	0	i	0
O=C(CN1C(=O)NC2(CCc3ccccc3C2)C1=O)NCc1ccco1 (stereo not drawn)	1	1	2	i	-2	i	0
COc1ccc(-n2c(=S)[nH]c3cc(C(=O)O)ccc3c2=O)cc1	22	4	-3	i	-2	.	.
CCOC(=O)C1(CCc2ccccc2)CCN(C(=O)c2cnc(C)cn2)CC1	3	6	-4	i	4	.	.
CCOC(=O)c1c(NC(=S)Nc2ccccc2)sc2c1CCCCC2	1	2	1	i	6	.	.
CC(C(N)=O)N1C(=O)NC2(CCCc3ccccc32)C1=O (stereo not drawn)	2	-2	-1	i	0	.	.
CCCCSc1ncnc2c1ncn2C1CCCCO1 (stereo not drawn)	7	2	.	i	-3	.	.
Cc1ccc(-n2nnnc2CNC(=O)c2ccc([N+](=O)[O-])o2)cc1C	-5	1	2	+	-6	i	0
COc1cc(C(C)=O)ccc1OC(=O)N1CCOCC1	-5	-4	.	i	-4	.	.
Cc1ccccc1N1CCN(CC(=O)Nc2ccccc2C(=O)NC2CC2)CC1	-1	-1	.	i	7	.	.
Cc1nc(SCC(=O)c2cc3ccccc3oc2=O)c(C#N)c(-c2ccccc2)c1C(=O)Nc1ccccc1	-6	1	5	i	10	i	0
Cc1ccccc1NC(=O)c1sc2nc[nH]c(=O)c2c1C	-4	-4	2	i	-3	i	0
OC(COc1ccccc1)CN1CCCCC1 (stereo not drawn)	-1	0	.	i	-3	.	.
COc1ccc(NC(=O)c2sccc2SCc2cccc(C(F)(F)F)c2)cc1	1	-5	0	i	3	i	0
CSc1cccc(NC(=O)CN2C(=O)c3ccccc3S2(=O)=O)c1	-4	3	-4	i	-4	i	0
CCOc1cc(C)nc(NCc2ccccc2)n1	-1	0	1	+	-8	i	4
C/C(Cn1nnc2ccccc21)=N\NC(=O)c1cccc(Br)c1	-6	3	-1	i	-5	.	.
Cn1c(SCC(=O)Nc2ncc(C(F)(F)F)cc2Cl)nnc1-c1ccc(Cl)cc1	5	2	12	i	1	.	.
COC(=O)c1cnc(Nc2nc(CN)cs2)nc1C(F)(F)F	-3	1	.	i	0	.	.
CCOc1ccc(-n2c(C)c3c(C)nnc(C)c3c2C)cc1	7	10	.	i	16	i	42*
Cc1ccc(C(C(=O)NC2CCCC2)N(C(=O)Cc2cccs2)c2cccc(C)c2C)o1 (stereo not drawn)	0	1	2	i	2	i	0
S=C(NC1CC1)NC1CCCc2ccccc21 (stereo not drawn)	-1	-2	-1	i	-3	i	0
Cn1c2c(c(=O)n(C)c1=O)C(C(F)(F)F)(C(F)(F)F)N=C(c1ccccc1Cl)N2	-1	1	-1	i	3	.	.
O=CN1CCN(C(=O)c2ccc(-c3nc4ccccc4s3)s2)CC1	4	2	1	i	-2	.	.
SMILES	CSN deneddyl inh	HNF4A DNA FP	TPT1 inhibitor	Myeloid diff MLP	Rpn11 inh	Myeloid diff	GFP autofluor
Cc1cc(C)c(C#N)c(SCCN2CCCCC2)n1	4	0	.	i	-4	.	.
COc1cc(S(=O)(=O)NCC2CCCO2)ccc1Br (stereo not drawn)	0	4	2	i	-6	i	0
CCc1nc2ccc(C(=O)Nc3cc(-c4ccccc4)ccc3OC)cn2c1N(C)Cc1nccs1	4	0	.	+	22	i	0
O=C(NC1CCCCC1)C(c1ccco1)N(CCc1ccccc1)C(=O)C(F)(F)F (stereo not drawn)	-1	-6	-7	i	3	i	0
COc1ccc(NC(=O)c2cccnc2)c(OC)c1	-3	1	1	+	-4	i	0
C[C@@H]1CN([C@H](C)CO)C(=O)c2cc(C#CC3CCCCC3)cnc2O[C@H]1CN(C)Cc1cccnc1	1	-4	.	i	-1	i	0
CCOC(=O)C1=C(c2ccccc2)NC(=O)NC1c1ccc(N(C)C)cc1 (stereo not drawn)	2	1	-2	i	3	.	.
COc1ccc(C)cc1NC(=O)/C=C/c1ccc(OC)c(S(=O)(=O)N2CCOCC2)c1	-3	-1	.	i	-1	.	.
CC(C(=O)N1CCc2ccccc2C1)N1C(=O)c2ccccc2C1=O (stereo not drawn)	3	4	-4	+	2	i	0
C[C@@H]1CN([C@@H](C)CO)S(=O)(=O)c2ccc(Br)cc2O[C@@H]1CN(C)C(=O)C1CC1	6	-2	.	i	0	.	.
Cc1nc(SCC(=O)CC(=O)OC(C)C)c(C#N)c(C)c1C	1	2	2	i	0	.	.
CCN1CC2=C(OC(N)=C(C#N)C2c2ccccc2)/C(=C\c2ccccc2)C1 (stereo not drawn)	-1	-1	-4	i	-15	.	.
O=C(CSc1ccc(-c2cccnc2)nn1)Nc1ccc(Br)cc1	1	0	0	i	1	i	0
O=C(c1nc[nH]c1C(=O)N1CCN(c2ccccc2)CC1)N1CCN(c2ccccc2)CC1	-2	-6	.	i	0	.	.
O=[N+]([O-])c1ccc(Sc2nnnn2-c2ccccc2)c(Cl)c1	6	-1	0	+	-4	i	0
